The values that follow come from ChEMBL document CHEMBL5214907 (J Med Chem, 2021).

Sequence of Nicotinic acetylcholine receptor alpha9/alpha10 (P43144 whole entry): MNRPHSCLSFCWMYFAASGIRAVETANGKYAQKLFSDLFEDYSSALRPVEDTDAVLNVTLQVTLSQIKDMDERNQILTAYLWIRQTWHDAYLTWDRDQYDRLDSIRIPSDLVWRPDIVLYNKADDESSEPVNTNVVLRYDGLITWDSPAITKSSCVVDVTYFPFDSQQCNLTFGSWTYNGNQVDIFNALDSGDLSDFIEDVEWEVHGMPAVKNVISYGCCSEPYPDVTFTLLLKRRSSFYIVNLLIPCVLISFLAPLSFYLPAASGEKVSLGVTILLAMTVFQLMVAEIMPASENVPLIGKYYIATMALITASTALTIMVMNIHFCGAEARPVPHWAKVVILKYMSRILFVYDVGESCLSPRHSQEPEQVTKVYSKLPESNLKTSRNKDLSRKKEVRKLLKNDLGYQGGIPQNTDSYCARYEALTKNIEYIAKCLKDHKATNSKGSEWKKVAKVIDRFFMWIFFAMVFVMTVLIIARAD
Sequence of Nicotinic acetylcholine receptor alpha9/alpha10 (Q9JLB5 whole entry): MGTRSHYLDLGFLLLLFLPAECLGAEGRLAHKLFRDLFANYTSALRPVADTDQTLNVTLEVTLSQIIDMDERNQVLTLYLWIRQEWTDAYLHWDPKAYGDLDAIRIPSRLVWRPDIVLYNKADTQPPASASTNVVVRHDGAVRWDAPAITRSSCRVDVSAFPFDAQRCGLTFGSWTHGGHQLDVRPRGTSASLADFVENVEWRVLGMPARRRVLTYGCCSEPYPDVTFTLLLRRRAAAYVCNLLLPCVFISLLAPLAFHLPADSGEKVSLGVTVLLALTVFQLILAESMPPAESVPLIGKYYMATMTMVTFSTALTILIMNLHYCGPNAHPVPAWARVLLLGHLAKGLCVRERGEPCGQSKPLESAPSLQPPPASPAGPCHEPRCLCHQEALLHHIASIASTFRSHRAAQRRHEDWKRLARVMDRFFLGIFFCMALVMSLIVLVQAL

For the first assay, the target named is Neuronal acetylcholine receptor; alpha9/alpha10 (Homo sapiens, UniProt Q9GZZ6+Q9UGM1). Description: Inhibition of human alpha9alpha10 nAChR expressed in xenopus oocytes assessed as inhibition of Ach- induced response at -70 mV holding potential and measured for 1 to 5 days in presence of Ach stimulation by voltage-clamp based electrophysiological method. The class given is cell-based, Oocyte. The method, boiled down: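 Two-electrode voltage clamp on Xenopus oocytes expressing human α9α10, recorded 1–5 d after injection. Held at −70 mV at room temperature in Ca²⁺-containing ND-96. A 1 s pulse of 100 µM ACh was given every 60 s and peptide was flowed on. IC50 with 95% CI from 3–5 separate oocytes.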
Sequence of Neuronal acetylcholine receptor; alpha9/alpha10 (Q9UGM1 whole entry): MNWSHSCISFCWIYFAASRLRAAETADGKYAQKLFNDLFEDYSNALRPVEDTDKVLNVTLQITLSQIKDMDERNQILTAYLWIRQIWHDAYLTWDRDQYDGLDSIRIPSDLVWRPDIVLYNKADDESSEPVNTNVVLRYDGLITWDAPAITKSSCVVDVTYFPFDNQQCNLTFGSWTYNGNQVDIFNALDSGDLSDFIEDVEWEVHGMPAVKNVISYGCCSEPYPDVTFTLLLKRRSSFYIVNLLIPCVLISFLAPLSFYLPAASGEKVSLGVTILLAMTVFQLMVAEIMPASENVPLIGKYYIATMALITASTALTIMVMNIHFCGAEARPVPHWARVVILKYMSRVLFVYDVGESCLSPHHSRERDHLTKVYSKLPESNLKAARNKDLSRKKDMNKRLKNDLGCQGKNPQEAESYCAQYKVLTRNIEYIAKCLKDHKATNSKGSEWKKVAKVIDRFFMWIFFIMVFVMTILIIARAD
Sequence of Neuronal acetylcholine receptor; alpha9/alpha10 (Q9GZZ6 whole entry): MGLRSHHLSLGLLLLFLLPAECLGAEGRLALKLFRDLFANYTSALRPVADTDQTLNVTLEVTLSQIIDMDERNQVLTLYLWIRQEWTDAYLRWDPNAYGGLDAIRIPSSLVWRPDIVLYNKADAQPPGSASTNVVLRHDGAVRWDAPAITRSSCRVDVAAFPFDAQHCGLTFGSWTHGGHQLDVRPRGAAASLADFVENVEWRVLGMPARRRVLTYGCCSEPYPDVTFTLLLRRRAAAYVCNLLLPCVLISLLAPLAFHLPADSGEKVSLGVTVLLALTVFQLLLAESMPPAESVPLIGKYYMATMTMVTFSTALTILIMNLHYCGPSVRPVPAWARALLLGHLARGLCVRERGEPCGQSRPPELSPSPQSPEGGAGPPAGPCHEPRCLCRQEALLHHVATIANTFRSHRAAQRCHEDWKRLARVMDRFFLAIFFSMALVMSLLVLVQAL
The term IC50 denotes the concentration at which inhibition is half-maximal. With `C[C@@H](O)[C@@H]1NC(=O)[C@@H]2CSSC[C@@H](C(=O)N[C@@H](Cc3ccc(O)cc3)C(=O)O)NC(=O)[C@H](CCC(N)=O)NC(=O)[C@H](Cc3ccc(O)c(I)c3)NC(=O)[C@H](CCCNC(N)=O)NC(=O)[C@@H](NC(=O)[C@H](CCCNC(=N)N)NC(=O)[C@@H]3CCCN3C(=O)[C@H](CC(=O)O)NC1=O)C(C)(C)SSC[C@@H](NC(=O)CN)C(=O)N2`, the IC50 is > 1000 nM.

In the case of `C[C@@H](O)[C@@H]1NC(=O)[C@@H]2CSSC[C@@H](C(=O)N[C@@H](Cc3ccc(O)cc3)C(=O)O)NC(=O)[C@H](CCC(N)=O)NC(=O)[C@H](Cc3ccc(O)c(I)c3)NC(=O)[C@H](CCCNC(=N)N)NC(=O)[C@H](CSSC[C@@H](NC(=O)CN)C(=O)N2)NC(=O)[C@H](CCCNC(N)=O)NC(=O)[C@@H]2CCCN2C(=O)[C@H](CC(=O)O)NC1=O`, the IC50 worked out at 1.4 nM.

On to `C[C@@H](O)[C@@H]1NC(=O)[C@H]2NC(=O)[C@H](NC(=O)CN)CSSC[C@H](NC(=O)[C@H](CCCNC(=N)N)NC(=O)[C@@H]3CCCN3C(=O)[C@H](CC(=O)O)NC1=O)C(=O)N[C@@H](CCCNC(N)=O)C(=O)N[C@@H](Cc1ccc(O)c(I)c1)C(=O)N[C@@H](CCC(N)=O)C(=O)N[C@H](C(=O)N[C@@H](Cc1ccc(O)cc1)C(=O)O)CSSC2(C)C`, for which the IC50 turned out to be 1.3 nM.

Turning to `C[C@@H](O)[C@@H]1NC(=O)[C@H]2NC(=O)[C@H](NC(=O)CN)CSSC[C@H](NC(=O)[C@H](CCCNC(=N)N)NC(=O)[C@@H]3CCCN3C(=O)[C@H](CC(=O)O)NC1=O)C(=O)N[C@@H](CCCNC(=N)N)C(=O)N[C@@H](Cc1ccc(O)c(I)c1)C(=O)N[C@@H](CCCN)C(=O)N[C@H](C(=O)N[C@H](CC(=O)N[C@@H](CCCNC(N)=O)C(=O)O)Cc1ccc(O)cc1)CSSC2(C)C`, the IC50 amounted to 0.26 nM.

On to `C[C@@H](O)[C@@H]1NC(=O)[C@H]2NC(=O)[C@H](NC(=O)CN)CSSC[C@H](NC(=O)[C@H](CCCNC(=N)N)NC(=O)[C@@H]3CCCN3C(=O)[C@H](CC(=O)O)NC1=O)C(=O)N[C@@H](CCCNC(=N)N)C(=O)N[C@@H](Cc1ccc(O)c(I)c1)C(=O)N[C@@H](CCCN)C(=O)N[C@H](C(=O)N[C@H](CC(=O)N[C@H](CCCNC(=N)N)C(=O)O)Cc1ccc(O)cc1)CSSC2(C)C`, for which the IC50 worked out at 4 nM.

For the molecule `C[C@@H](O)[C@@H]1NC(=O)[C@H]2NC(=O)[C@H](NC(=O)CN)CSSC[C@H](NC(=O)[C@H](CCCNC(=N)N)NC(=O)[C@@H]3CCCN3C(=O)[C@H](CC(=O)O)NC1=O)C(=O)N[C@@H](CCCNC(=N)N)C(=O)N[C@@H](Cc1ccc(O)c(I)c1)C(=O)N[C@@H](CCCN)C(=O)N[C@H](C(=O)N[C@H](CC(=O)N[C@@H](CCCCN)C(=O)O)Cc1ccc(O)cc1)CSSC2(C)C`, the IC50 came to 0.36 nM.

`C[C@@H](O)[C@@H]1NC(=O)[C@H]2NC(=O)[C@H](NC(=O)CN)CSSC[C@H](NC(=O)[C@H](CCCNC(=N)N)NC(=O)[C@@H]3CCCN3C(=O)[C@H](CC(=O)O)NC1=O)C(=O)N[C@@H](CCCNC(=N)N)C(=O)N[C@@H](Cc1ccc(O)c(I)c1)C(=O)N[C@@H](CCCN)C(=O)N[C@H](C(=O)N[C@H](CC(=O)N[C@@H](CCC(=O)O)C(=O)O)Cc1ccc(O)cc1)CSSC2(C)C`: the IC50 is 0.4 nM.

Take `C[C@@H](O)[C@@H]1NC(=O)[C@H]2NC(=O)[C@H](NC(=O)CN)CSSC[C@H](NC(=O)[C@H](CCCNC(=N)N)NC(=O)[C@@H]3CCCN3C(=O)[C@H](CC(=O)O)NC1=O)C(=O)N[C@@H](CCCNC(=N)N)C(=O)N[C@@H](Cc1ccc(O)c(I)c1)C(=O)N[C@@H](CCCN)C(=O)N[C@H](C(=O)N[C@H](CC(=O)N[C@@H](CCCN)C(=O)O)Cc1ccc(O)cc1)CSSC2(C)C`: the half-inhibitory concentration (IC50) came to 0.34 nM.

The next assay has as its target Nicotinic acetylcholine receptor alpha9/alpha10 (Rattus norvegicus, UniProt P43144+Q9JLB5). The class given is cell-based, Oocyte.
Molecule `N=C(N)NCCC[C@H](NC(=O)[C@@H]1CSSC[C@@H]2NC(=O)[C@@H](NC(=O)CN)CSSC[C@H](NC(=O)[C@H](CCCNC(=N)N)NC(=O)[C@@H]3CCCN3C(=O)[C@H](CC(=O)O)NC(=O)[C@H](CO)NC2=O)C(=O)N[C@@H](CCCNC(N)=O)C(=O)N[C@@H](Cc2ccc(O)cc2)C(=O)N[C@@H](CCCNC(=N)N)C(=O)N1)C(=O)O` registered an IC50 of 1.49 nM.
